Key:
Rattus norvegicus [1] = assay: Effect of the 25 mg/kg compound on 3-alpha,5alpha-THDOC concentration in rat cerebral cortex after 30 min of intraperitoneal administration; type: functional, organism-based; parameters: dose 25 mg/kg
Summary of the method: (§1)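 Male Sprague–Dawley rats, about 60 days old, given 25 mg/kg ip in saline with three drops Tween 80 per 5 mL, 0.3 mL/100 g; sampled 30 min later. Brain taken after focused microwave irradiation of the head, plasma after guillotine. Cortex and plasma extracted with ethyl acetate; steroids measured by radioimmunoassay. Results in ng/g tissue, at least eight rats per group, compared with vehicle-treated rats.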

Translocator protein [2] = target: T1, Translocator protein (Rattus norvegicus, UniProt P16257); assay: Displacement of [3H]-PK11195 from peripheral benzodiazepine receptor of rat ovary; type: tissue-based, Female gonad
Summary of the method: (§2)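 Rat tissue (cerebral cortex, ovary) homogenised in 50 vol PBS pH 7.4 at 4 °C, spun at 40 000g for 30 min, washed, resuspended in 10 vol PBS. […] Filtration on polyethyleneimine-soaked GF/B filters, scintillation counting. […] Means of three experiments in duplicate; Ki reported.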

[3] = target: GABA-A receptor; anion channel; assay: Displacement of [3H]flunitrazepam from central benzodiazepine GABA-A receptor of rat cerebral cortex; type: tissue-based
Summary of the method: (§3)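 Rat cerebral cortex homogenised in 50 vol ice-cold 50 mM Tris-HCl pH 7.4, spun twice at 20 000g for 10 min. Membranes (0.4–0.5 mg protein) incubated with [3H]flunitrazepam for 60 min at 0 °C. Rapid filtration on GF/B filters, scintillation counting. Nonspecific binding with 5 μM diazepam. Means of three experiments in duplicate; Ki reported.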

Translocator protein [4] = target: T1, Translocator protein; assay: Displacement of [3H]PK11195 from peripheral benzodiazepine receptor of rat cerebral cortex; type: tissue-based; summary of the method: as §2
[5] = target: GABA-A receptor; anion channel; assay: Inhibitory concentration of central benzodiazepine GABA-A receptor of rat cerebral cortex; type: tissue-based; summary of the method: as §3
Translocator protein [6] = target: T1, Translocator protein; assay: Inhibitory concentration against peripheral benzodiazepine receptor of rat ovary; type: tissue-based, Female gonad; summary of the method: as §2
Rattus norvegicus [7] = assay: Effect of the 25 mg/kg compound on 3-alpha,5alpha-THDOC concentration in rat plasma after 30 min of intraperitoneal administration; type: functional, organism-based; parameters: dose 25 mg/kg; summary of the method: as §1
Rattus norvegicus [8] = assay: Effect of the 25 mg/kg compound on progesterone concentration in rat plasma after 30 min of intraperitoneal administration; type: functional, organism-based; parameters: dose 25 mg/kg; summary of the method: as §1
Rattus norvegicus [9] = assay: Effect of the 25 mg/kg compound on progesterone concentration in rat cerebral cortex after 30 min of intraperitoneal administration; type: functional, organism-based; parameters: dose 25 mg/kg; summary of the method: as §1
[10] = target: Benzodiazepine receptors; peripheral & central (Rattus norvegicus) (UniProt O09028+P15431+P18506+P18508+P19969+P20236+P23574+P23576+P28471+P28473+P30191+P62813+P63079+P63138+Q91ZM7+Q9ES14+P16257); assay: Ratio of inhibition for peripheral benzodiazepine receptor of rat ovary and central benzodiazepine GABA-A receptor; type: tissue-based; parameters: scale not given here; conditions: Female gonad
Rattus norvegicus [11] = assay: Effect of the 25 mg/kg compound on 3-alpha,5alpha-THPROG concentration in rat cerebral cortex after 30 min of intraperitoneal administration; type: functional, organism-based; parameters: dose 25 mg/kg; summary of the method: as §1
Rattus norvegicus [12] = assay: Effect of the 25 mg/kg compound on 3-alpha,5alpha-THPROG concentration in rat plasma after 30 min of intraperitoneal administration; type: functional, organism-based; parameters: dose 25 mg/kg; summary of the method: as §1
Translocator protein [13] = target: T1, Translocator protein; assay: Inhibitory concentration against peripheral benzodiazepine receptor of rat cerebral cortex; type: tissue-based; summary of the method: as §2

T1 sequence (P16257 whole entry, looked up): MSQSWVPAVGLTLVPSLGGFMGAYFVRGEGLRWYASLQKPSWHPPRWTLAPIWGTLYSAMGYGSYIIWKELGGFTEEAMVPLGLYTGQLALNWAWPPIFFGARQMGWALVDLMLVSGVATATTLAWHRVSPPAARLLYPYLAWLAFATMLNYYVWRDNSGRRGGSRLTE

| SMILES | Concentration (Rattus norvegicus [1]) [ng/g] | Ki (Translocator protein [2]) [nM] | Ki [3] [nM] | Ki (Translocator protein [4]) [nM] | pIC50 [5] | IC50 (Translocator protein [6]) [nM] | Concentration (Rattus norvegicus [7]) [ng/mL] | Concentration (Rattus norvegicus [8]) [ng/mL] | Concentration (Rattus norvegicus [9]) [ng/g] | Selectivity index [10] | Concentration (Rattus norvegicus [11]) [ng/g] | Concentration (Rattus norvegicus [12]) [ng/mL] | IC50 (Translocator protein [13]) [nM] |
| --- | --- | --- | --- | --- | --- | --- | --- | --- | --- | --- | --- | --- | --- |
| CCCCN(C(=O)Cc1c(-c2ccccc2)nc2c(Cl)cc(Cl)cn12)c1ccccc1 | 2.6 | 3.5 | 6880 | 6.78 | 5 | 4.6 | 8.9 | 17.3 | 5.8 | 3.34 | 16.3 | 21.3 | 11.5 |
| O=C(Cc1c(-c2ccc(Cl)cc2)nc2c(Cl)cc(Cl)cn12)N1CCCCC1 | 2.9 | 65.4 | 7590 | 3.05 | 5 | 92 | 9.6 | 12.2 | 7.8 | 2.04 | 7.3 | 19.4 | 5 |
| C=CCN(CC=C)C(=O)Cc1c(-c2ccc(Cl)cc2)nc2c(Cl)cc(Cl)cn12 | 3.2 | 4.06 | 7750 | 4.77 | 5 | 5.6 | 9 | 12.2 | 11.5 | 3.25 | 8.6 | 18.1 | 8.09 |
| CCCCN(CCCC)C(=O)Cc1c(-c2ccc(Cl)cc2)nc2c(Cl)cc(Cl)cn12 | 3.5 | 13.2 | 7750 | 2.68 | 5 | 18.6 | 16.2 | 19 | 11.5 | 2.73 | 9.1 | 27.5 | 5.2 |
| CCCCN(CCCC)C(=O)Cc1c(-c2ccc(Cl)cc2)nc2c(Cl)cccn12 | 2.9 | 17.2 | 6880 | 4.64 | 5 | 22.6 | 14.9 | 26 | 10.3 | 7.65 | 8.8 | 23.4 | 7.87 |
